As usually defined, the IC50 is the midpoint of a concentration-inhibition curve. High values mean weaker potency in that assay, low ones greater potency in that assay.

Molecules are shown by their SMILES. Where a SMILES comes first, the peptide text is derived from it. [ ]: non-standard residue; d: D form. The star is where a group is joined. Ala(2H-imidazol-2-yl) = N[C@@H](CC1N=CC=N1)C(=O)O; Sta = CC(C)C[C@H](N)[C@@H](O)CC(=O)O; NHCH2(2-pyridyl) = c1ccc(CN*)nc1; Boc = CC(C)(C)OC(=O)*

For nine compounds, IC50 results are on record in ChEMBL document CHEMBL1123252, “Design and synthesis of potent and specific renin inhibitors containing difluorostatine, difluorostatone, and related analogues” (J Med Chem, 1986).

In this assay the target is T1, Renin (Homo sapiens, UniProt P00797).
T1 sequence (P00797 whole entry): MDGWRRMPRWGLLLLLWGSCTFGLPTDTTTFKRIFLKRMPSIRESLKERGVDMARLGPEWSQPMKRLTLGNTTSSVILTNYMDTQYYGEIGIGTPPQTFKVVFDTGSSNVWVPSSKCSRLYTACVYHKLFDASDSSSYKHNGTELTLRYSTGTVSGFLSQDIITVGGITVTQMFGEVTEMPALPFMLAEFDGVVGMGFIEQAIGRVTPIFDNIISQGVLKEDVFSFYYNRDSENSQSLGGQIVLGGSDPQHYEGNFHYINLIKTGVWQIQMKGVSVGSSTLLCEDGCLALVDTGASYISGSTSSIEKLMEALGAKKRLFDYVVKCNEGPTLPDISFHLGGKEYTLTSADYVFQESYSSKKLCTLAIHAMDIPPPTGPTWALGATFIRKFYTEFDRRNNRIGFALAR
The experiment in a line: Inhibition of human plasma renin. Format: cell-free. In short, it runs like this: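 Lyophilized human plasma with 0.1% EDTA, plus phenylmethanesulfonyl fluoride and maleate buffer pH 6.0. Inhibitor given in 1% Tween 80 in water. Angiotensin I generated over 90 min at 37 °C and measured by radioimmunoassay kit. Percent inhibition taken versus control tubes. IC50 estimated graphically from 3-4 concentrations on semilog plot.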
Consider `CC[C@H](C)[C@H](NC(=O)C(F)(F)[C@H](O)[C@H](CC(C)C)NC(=O)[C@H](CC1N=CC=N1)NC(=O)[C@H](Cc1ccccc1)NC(=O)OC(C)(C)C)C(=O)NCc1ccccn1`, for which the IC50 amounted to 12 nM. The result for `CC[C@H](C)[C@H](NC(=O)C(F)(F)C(=O)[C@H](Cc1ccccc1)NC(=O)[C@H](CC1N=CC=N1)NC(=O)[C@H](Cc1ccccc1)NC(=O)OC(C)(C)C)C(=O)NCc1ccccn1` reads 1.3 nM. `CC[C@H](C)[C@H](NC(=O)CC(=O)[C@H](CC(C)C)NC(=O)[C@H](CC1N=CC=N1)NC(=O)[C@H](Cc1ccccc1)NC(=O)OC(C)(C)C)C(=O)NCc1ccccn1`: half-maximal inhibition (IC50) required 34 nM. With `CC[C@H](C)[C@H](NC(=O)C(F)(F)C(=O)[C@H](CC1CCCCC1)NC(=O)[C@H](CC1N=CC=N1)NC(=O)[C@H](Cc1ccccc1)NC(=O)OC(C)(C)C)C(=O)NCc1ccccn1`, the IC50 came out at 2.5 nM. To `CC[C@H](C)[C@H](NC(=O)C(F)(F)[C@@H](O)[C@H](CC(C)C)NC(=O)[C@H](CC1N=CC=N1)NC(=O)[C@H](Cc1ccccc1)NC(=O)OC(C)(C)C)C(=O)NCc1ccccn1` belongs 730 nM; to `CC[C@H](C)[C@H](NC(=O)C(F)(F)C(=O)[C@H](CC(C)C)NC(=O)[C@H](CC1N=CC=N1)NC(=O)[C@H](Cc1ccccc1)NC(=O)OC(C)(C)C)C(=O)NCc1ccccn1`, 0.52 nM; to `CC[C@H](C)[C@H](NC(=O)C(F)(F)[C@H](O)[C@H](CC1CCCCC1)NC(=O)[C@H](CC1N=CC=N1)NC(=O)[C@H](Cc1ccccc1)NC(=O)OC(C)(C)C)C(=O)NCc1ccccn1`, 0.57 nM. The result for `CC[C@H](C)[C@H](NC(=O)C(F)(F)[C@H](O)[C@H](Cc1ccccc1)NC(=O)[C@H](CC1N=CC=N1)NC(=O)[C@H](Cc1ccccc1)NC(=O)OC(C)(C)C)C(=O)NCc1ccccn1` reads 13 nM; that for `CC[C@H](C)[C@H](NC(=O)C[C@H](O)[C@H](CC(C)C)NC(=O)[C@H](CC1N=CC=N1)NC(=O)[C@H](Cc1ccccc1)NC(=O)OC(C)(C)C)C(=O)NCc1ccccn1` (Boc-F[Ala(2H-imidazol-2-yl)][Sta]I-{NHCH2(2-pyridyl)}), 1.7 nM.
